Assay results published in article PMC3158671 (Carbohydrate Research, 2011).

What was measured:
[1] = target: T1, human lysosomal β-galactosidase (Homo sapiens, UniProt P16278); test: Human lysosomal β-galactosidase inhibition; type: biochemical
T1 sequence (P16278 29-677): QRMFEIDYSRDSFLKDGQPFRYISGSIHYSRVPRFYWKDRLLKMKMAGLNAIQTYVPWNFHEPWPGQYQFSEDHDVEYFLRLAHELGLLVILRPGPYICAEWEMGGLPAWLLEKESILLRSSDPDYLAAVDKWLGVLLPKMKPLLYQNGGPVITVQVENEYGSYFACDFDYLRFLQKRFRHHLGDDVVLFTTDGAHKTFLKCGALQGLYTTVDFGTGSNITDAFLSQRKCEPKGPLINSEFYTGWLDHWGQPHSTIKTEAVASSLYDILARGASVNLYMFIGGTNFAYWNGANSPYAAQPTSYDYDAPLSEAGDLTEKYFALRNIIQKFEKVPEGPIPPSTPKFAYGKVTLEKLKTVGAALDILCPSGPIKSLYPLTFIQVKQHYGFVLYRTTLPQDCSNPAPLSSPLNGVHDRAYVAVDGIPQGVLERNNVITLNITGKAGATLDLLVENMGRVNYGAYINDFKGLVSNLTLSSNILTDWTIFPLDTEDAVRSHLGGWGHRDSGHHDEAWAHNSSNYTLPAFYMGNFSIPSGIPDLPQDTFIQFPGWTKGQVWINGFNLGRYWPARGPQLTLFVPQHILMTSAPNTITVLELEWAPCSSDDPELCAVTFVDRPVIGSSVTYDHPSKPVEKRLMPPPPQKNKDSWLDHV

[2] = target: T2, β-glucosidase/β-galactosidase from Agrobacterium sp. (Agrobacterium sp., UniProt P12614); test: Agrobacterium sp. β-galactosidase/-glucosidase inhibition; type: biochemical
T2 sequence (P12614 1-459): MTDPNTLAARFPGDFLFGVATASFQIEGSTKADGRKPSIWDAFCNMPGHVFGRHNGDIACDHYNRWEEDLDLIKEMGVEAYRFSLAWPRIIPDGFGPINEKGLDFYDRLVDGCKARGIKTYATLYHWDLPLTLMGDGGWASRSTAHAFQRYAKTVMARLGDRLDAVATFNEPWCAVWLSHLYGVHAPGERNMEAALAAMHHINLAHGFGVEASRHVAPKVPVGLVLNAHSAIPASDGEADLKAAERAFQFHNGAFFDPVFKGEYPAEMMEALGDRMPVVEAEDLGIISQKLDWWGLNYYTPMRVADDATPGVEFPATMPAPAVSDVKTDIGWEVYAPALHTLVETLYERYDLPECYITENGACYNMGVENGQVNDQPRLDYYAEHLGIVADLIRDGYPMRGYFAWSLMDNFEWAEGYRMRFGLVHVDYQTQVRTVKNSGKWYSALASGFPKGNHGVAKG

[3] = target: T3, β-galactosidase p.Arg483Pro mutation (Felis catus, UniProt O19015, R483P); test: Intracellular β-galactosidase activity in GM1 gangliosidosis feline fibroblasts; type: cell-based, cat; conditions: 5 days; for maximal increase of intracellular β-galactosidase activity: relative to DMSO treated cells
T3 sequence (O19015 30-669 R483P): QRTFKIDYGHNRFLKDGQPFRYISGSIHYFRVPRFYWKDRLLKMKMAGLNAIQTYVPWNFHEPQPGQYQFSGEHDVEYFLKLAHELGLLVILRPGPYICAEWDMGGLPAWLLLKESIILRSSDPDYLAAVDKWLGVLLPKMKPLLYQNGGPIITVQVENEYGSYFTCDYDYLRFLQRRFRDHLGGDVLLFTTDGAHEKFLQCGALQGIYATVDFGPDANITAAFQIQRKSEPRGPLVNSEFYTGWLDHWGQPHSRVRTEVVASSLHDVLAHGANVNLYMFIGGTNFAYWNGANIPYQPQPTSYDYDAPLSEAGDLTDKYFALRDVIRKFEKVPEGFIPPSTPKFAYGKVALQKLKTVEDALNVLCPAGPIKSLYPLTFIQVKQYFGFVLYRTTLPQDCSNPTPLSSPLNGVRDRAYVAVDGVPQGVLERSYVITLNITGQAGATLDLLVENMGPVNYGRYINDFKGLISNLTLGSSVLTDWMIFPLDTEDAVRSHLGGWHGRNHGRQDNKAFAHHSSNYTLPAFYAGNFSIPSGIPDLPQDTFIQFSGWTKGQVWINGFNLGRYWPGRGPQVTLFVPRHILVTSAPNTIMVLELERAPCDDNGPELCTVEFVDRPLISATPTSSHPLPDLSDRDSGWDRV
Summary of the method: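 GM1 gangliosidosis fibroblasts from an affected cat (β-galactosidase p.Arg483Pro) treated 5 days with escalating doses of test compound dissolved in DMSO. Cells lysed; intracellular β-galactosidase measured with fluorogenic 4-methylumbelliferyl β-D-galactopyranoside, β-N-acetylhexosaminidase also measured with MU substrate. Activity normalized to DMSO-treated cells.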

[4] = target: α-galactosidase from green coffee beans (Coffea arabica, UniProt Q42656); test: Green coffee bean α-galactosidase inhibition; type: biochemical
Sequence of α-galactosidase from green coffee beans (Q42656 16-378): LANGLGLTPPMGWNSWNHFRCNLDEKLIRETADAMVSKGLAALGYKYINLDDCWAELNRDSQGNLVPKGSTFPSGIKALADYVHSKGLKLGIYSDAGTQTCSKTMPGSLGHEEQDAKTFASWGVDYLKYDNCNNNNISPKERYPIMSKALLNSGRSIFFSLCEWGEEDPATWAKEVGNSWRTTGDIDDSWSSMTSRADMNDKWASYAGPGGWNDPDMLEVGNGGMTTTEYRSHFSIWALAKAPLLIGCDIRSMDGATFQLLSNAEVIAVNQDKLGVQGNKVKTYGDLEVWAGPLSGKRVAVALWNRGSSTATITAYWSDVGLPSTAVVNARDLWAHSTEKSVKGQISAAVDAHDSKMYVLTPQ

[5] = target: β-galactosidase from E. coli (Escherichia coli, UniProt P00722); test: E. coli β-galactosidase inhibition; type: biochemical
Sequence of β-galactosidase from E. coli (P00722 2-1024 limits assumed): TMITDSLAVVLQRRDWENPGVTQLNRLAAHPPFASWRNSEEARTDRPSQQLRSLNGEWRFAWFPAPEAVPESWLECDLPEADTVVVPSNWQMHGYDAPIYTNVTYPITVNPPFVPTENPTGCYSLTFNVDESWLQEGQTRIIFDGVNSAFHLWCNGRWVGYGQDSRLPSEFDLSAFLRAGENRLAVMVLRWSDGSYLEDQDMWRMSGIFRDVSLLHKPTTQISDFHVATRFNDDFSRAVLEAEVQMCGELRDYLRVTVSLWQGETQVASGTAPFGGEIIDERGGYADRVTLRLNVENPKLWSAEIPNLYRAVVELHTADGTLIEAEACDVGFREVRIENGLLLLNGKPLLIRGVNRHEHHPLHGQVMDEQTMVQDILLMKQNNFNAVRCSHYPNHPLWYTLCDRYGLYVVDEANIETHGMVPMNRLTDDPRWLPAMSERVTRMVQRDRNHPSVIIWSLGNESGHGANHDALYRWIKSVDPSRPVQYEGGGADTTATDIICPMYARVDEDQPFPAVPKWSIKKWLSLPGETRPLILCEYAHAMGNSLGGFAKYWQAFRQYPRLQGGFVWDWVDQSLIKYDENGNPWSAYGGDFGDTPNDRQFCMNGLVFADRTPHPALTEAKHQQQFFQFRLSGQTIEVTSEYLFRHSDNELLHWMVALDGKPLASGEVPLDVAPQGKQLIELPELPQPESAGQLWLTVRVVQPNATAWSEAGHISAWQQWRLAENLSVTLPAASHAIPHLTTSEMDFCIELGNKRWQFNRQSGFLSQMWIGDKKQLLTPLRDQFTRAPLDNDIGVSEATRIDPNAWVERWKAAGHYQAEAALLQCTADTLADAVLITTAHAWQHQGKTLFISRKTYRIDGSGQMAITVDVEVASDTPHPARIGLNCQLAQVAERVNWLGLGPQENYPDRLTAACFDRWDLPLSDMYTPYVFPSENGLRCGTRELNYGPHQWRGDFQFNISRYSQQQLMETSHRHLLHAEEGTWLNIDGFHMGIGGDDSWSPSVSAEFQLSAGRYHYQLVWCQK

Row | Structure (SMILES) | IC50 [1] | Ki [2] | concentration at maximal increase of intracellular β-galactosidase activity [3] | range of β-galactosidase activity enhancement [3] | maximal increase of intracellular β-galactosidase activity [3] | Ki [4] | Ki [5]
1 | CN(C)c1cccc2c(S(=O)(=O)NCCCCCCNC(=O)CCCCCN3C[C@H](O)[C@@H](O)[C@@H](O)[C@H]3CO)cccc12 [Compound 8, N-(Dansylamino)hexylaminocarbonylpentyl-1,5-dideoxy-1,5-imino-D-galactitol] | 6200 nM | 450 nM | 258 µM | large range over which it enhanced β-galactosidase activity | 1.7 fold | – | –
2 | CN(C)c1cccc2c(S(=O)(=O)NCCCCCCN(CCCCCCNS(=O)(=O)c3cccc4c(N(C)C)cccc34)C(=O)CCCCCN3C[C@H](O)[C@@H](O)[C@@H](O)[C@H]3CO)cccc12 [Compound 9, N-Bis(dansylaminohexyl)aminocarbonylpentyl-1,5-dideoxy-1,5-imino-D-galactitol] | 850 nM | 630 nM | 2.1 µM | – | 1.5 fold | 2600 nM | 290 nM
3 | CN(C)c1cccc2c(S(=O)(=O)NCCCCCCN(CCCCCCNS(=O)(=O)c3cccc4c(N(C)C)cccc34)CCCCCCN3C[C@H](O)[C@@H](O)[C@@H](O)[C@H]3CO)cccc12 [Compound 13, N-Bis(dansylaminohexyl)aminohexyl-1,5-dideoxy-1,5-imino-D-galactitol] | 2700 nM | 230 nM | 3.0 µM | – | 1.8 fold | 530 nM | 120 nM
4 | CCCCCCCC(=O)N(CCCCCCNS(=O)(=O)c1cccc2c(N(C)C)cccc12)CCCCCCN1C[C@H](O)[C@@H](O)[C@@H](O)[C@H]1CO [Compound 15, N-[(Dansylaminohexyl)-N-octanoylamino]hexyl-1,5-dideoxy-1,5-imino-D-galactitol] | 1800 nM | 28 nM | – | – | – | 200 nM | 47 nM
